Test [1] relates to Rattus norvegicus. Kind of test: Postcoital antifertility activity in rat assessed as viable/resorbing fetuses at 1 ug, sc qd for 11 days. Type of test: functional, organism-based. Summed up:
(§1)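 Female rats, 4–5 per group, given 11 daily oral or subcutaneous doses starting at the first evidence of breeding. They were killed on day 12 and checked for viable or resorbing fetuses. Results are given as animals pregnant out of animals treated.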

Test [2] has as its system Rattus norvegicus. Kind of test: Postcoital antifertility activity in rat assessed as viable/resorbing fetuses at 1 ug, po qd for 11 days. Type of test: functional, organism-based. A digest of the protocol:
as §1

The test system of test [3] is Mus musculus. Briefly: Antiestrogenic activity in immature Cox mouse assessed as reduction of uterine wet weight at 30 ug, sc qd for 3 days in presence of 0.3 ug of estrone. It counts as functional. Summed up:
(§2)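 Immature mice, ten per group, given the agent daily for 3 days by subcutaneous injection or by mouth. The agent went with estrone given subcutaneously (0.3 µg total dose in the table). Subcutaneous doses were in 0.1 mL corn oil, and doses are stated as total dose. Uterine wet weight was taken on day 4 and compared with estrone alone. Reported as mean difference in mg (SE) and % inhibition.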

The test system of test [4] is Mus musculus. Briefly: Antiestrogenic activity in immature Cox mouse assessed as reduction of uterine wet weight at 10 ug, sc qd for 3 days in presence of 0.3 ug of estrone. It counts as functional. A digest of the protocol:
as §2

The subject of test [5] is Mus musculus. Briefly: Antiestrogenic activity in immature Cox mouse assessed as reduction of uterine wet weight at 1 ug, sc qd for 3 days. Type of test: functional.
For test [6], the system named is Rattus norvegicus. Kind of test: Postcoital antifertility activity in rat assessed as viable/resorbing fetuses at 0.5 ug, po qd for 11 days. Type of test: functional, organism-based. A digest of the protocol: as §1
Test [7] concerns Mus musculus. Kind of test: Antiestrogenic activity in immature Cox mouse assessed as reduction of uterine wet weight at 10 ug, sc qd for 3 days. It counts as functional.
Test [8] relates to Mus musculus. Briefly: Antiestrogenic activity in immature Cox mouse assessed as reduction of uterine wet weight at 1 ug, sc qd for 3 days in presence of 0.3 ug of estrone. It counts as functional. Summed up:
as §2

Test [9] has as its system Rattus norvegicus. Briefly: Postcoital antifertility activity in rat assessed as viable/resorbing fetuses at 5 ug, sc qd for 11 days. Type of test: functional, organism-based. A digest of the protocol: as §1
The test system of test [10] is Rattus norvegicus. Briefly: Antiuterotropic activity in ovariectomized rat assessed as reduction of uterine weight at 10 ug, po qd for 7 days in presence of 17beta-estradiol (reference value: 268.7 +/- 10.3 mg). Type of test: functional.
Test [11] concerns Mus musculus. Briefly: Antiestrogenic activity in immature Cox mouse assessed as reduction of uterine wet weight at 30 ug, po qd for 3 days in presence of 0.3 ug of estrone. It counts as functional. A digest of the protocol: as §2
In test [12] the test system is Mus musculus. Kind of test: Antiestrogenic activity in immature Cox mouse assessed as reduction of uterine wet weight at 3 ug, sc qd for 3 days in presence of 0.3 ug of estrone. It counts as functional. Summed up: as §2
The test system of test [13] is Rattus norvegicus. Kind of test: Postcoital antifertility activity in rat assessed as viable/resorbing fetuses at 0.5 ug, sc qd for 11 days. Type of test: functional, organism-based. A digest of the protocol: as §1
Test [14] relates to Rattus norvegicus. Briefly: Uterotropic activity in ovariectomized rat assessed as increase of uterine weight at 0.5 ug, po qd for 7 days. It counts as functional, Uterus. To be noted: in the assay text read “0.5 mg” for “0.5 ug”. Summed up:
(§3)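 Ovariectomized adult rats, five per group, treated daily for 7 days, orally or subcutaneously, with the agent in 0.1 mL corn oil. The value is the mean uterine weight in mg of the treated group minus that of the control group (eight animals). Significance was tested by Student's t test (p < 0.05).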

Test [15] has as its system Mus musculus. Briefly: Antiestrogenic activity in immature Cox mouse assessed as reduction of uterine wet weight at 300 ug, po qd for 3 days in presence of 0.3 ug of estrone. Type of test: functional. A digest of the protocol:
as §2

Test [16] has as its system Rattus norvegicus. Briefly: Antiuterotropic activity in ovariectomized rat assessed as reduction of uterine weight at 5 ug, po qd for 7 days in presence of 17beta-estradiol (reference value: 268.7 +/- 10.3 mg). It counts as functional.
The test system of test [17] is Mus musculus. Briefly: Antiestrogenic activity in immature Cox mouse assessed as reduction of uterine wet weight at 30 ug, sc qd for 3 days. Type of test: functional.
For test [18], the system named is Rattus norvegicus. Kind of test: Postcoital antifertility activity in rat assessed as viable/resorbing fetuses at 5 ug, po qd for 11 days. Type of test: functional, organism-based. Summed up:
as §1

Test [19] deals with Mus musculus. Briefly: Antiestrogenic activity in immature Cox mouse assessed as reduction of uterine wet weight at 100 ug, po qd for 3 days in presence of 0.3 ug of estrone. Type of test: functional. Summed up: as §2
For test [20], the system named is Mus musculus. Briefly: Antiestrogenic activity in immature Cox mouse assessed as reduction of uterine wet weight at 300 ug, sc qd for 3 days. It counts as functional.
Test [21] has as its system Mus musculus. Briefly: Antiestrogenic activity in immature Cox mouse assessed as reduction of uterine wet weight at 100 ug, sc qd for 3 days. Type of test: functional.
Test [22] concerns Rattus norvegicus. Briefly: Uterotropic activity in ovariectomized rat assessed as increase of uterine weight at 1 ug, sc qd for 7 days. Type of test: functional, Uterus. Conditions: in the assay text read “1 mg” for “1 ug”. Summed up: as §3
Test [23] concerns Rattus norvegicus. Briefly: Antiuterotropic activity in ovariectomized rat assessed as reduction of uterine weight at 3 ug, po qd for 7 days in presence of 17beta-estradiol (reference value: 268.7 +/- 10.3 mg). Type of test: functional.
The subject of test [24] is Mus musculus. Kind of test: Antiestrogenic activity in immature Cox mouse assessed as reduction of uterine wet weight at 3 ug, sc qd for 3 days. It counts as functional.
Test [25] deals with Mus musculus. Kind of test: Antiestrogenic activity in immature Cox mouse assessed as reduction of uterine wet weight at 300 ug, sc qd for 3 days in presence of 0.3 ug of estrone. It counts as functional. Summed up: as §2
In test [26] the test system is Rattus norvegicus. Briefly: Uterotropic activity in ovariectomized rat assessed as increase of uterine weight at 1 ug, po qd for 7 days. It counts as functional, Uterus. Conditions: in the assay text read “1 mg” for “1 ug”. A digest of the protocol: as §3
Test [27] has as its system Rattus norvegicus. Briefly: Uterotropic activity in ovariectomized rat assessed as increase of uterine weight at 0.1 ug, po qd for 7 days. Type of test: functional, Uterus. To be noted: in the assay text read “0.1 mg” for “0.1 ug”. Summed up: as §3
In test [28] the test system is Mus musculus. Kind of test: Antiestrogenic activity in immature Cox mouse assessed as reduction of uterine wet weight at 100 ug, sc qd for 3 days in presence of 0.3 ug of estrone. It counts as functional. A digest of the protocol:
as §2

Structures are written as SMILES. Active and inactive are the calls of the source. The rule behind the calls is not given here.

The record followed here is ChEMBL document CHEMBL3243977, “Synthesis and antiestrogenic activity of [3,4-dihydro-2-(4-methoxyphenyl)-1-naphthalenyl][4-[2-(1-pyrrolidinyl)ethoxy]-phenyl]methanone, methanesulfonic acid salt” (J Med Chem, 1979).

Take `COc1ccc(C(=O)C2=C(c3ccc(OC)cc3)CCc3ccccc32)cc1`: the result in the test on Rattus norvegicus [1] (in the assay text read “at 1 mg” for “at 1 ug”) and with Rattus norvegicus [2] was inactive.
With `COc1ccc(C(=O)C2C(c3ccc(OC)cc3)=CCc3ccccc32)cc1` (configuration not stated), the outcome in the test with Rattus norvegicus [1] and in the test on Rattus norvegicus [2] was inactive.
For `COc1ccc(C2=C(C(=O)c3ccc(OCCN4CCCC4)cc3)c3ccccc3CC2)cc1.CS(=O)(=O)O` [TRIOXIFENE MESYLATE], the “inhibition (INH)” value was 25.9% with Mus musculus [3]; 22.8% in the test with Mus musculus [4]; 0% in the test with Mus musculus [8]; 31.1% with Mus musculus [11]; 12.7% in the test with Mus musculus [12]; 52.3% in the test with Mus musculus [15]. Also, the “inhibition (INH)” value is reported as 49.2% in the test with Mus musculus [19], 44.1% in the test on Mus musculus [25] and 53.5% with Mus musculus [28]. For the same compound, the Activity came out at 8.6 mg in the test on Mus musculus [5]; 34 mg with Mus musculus [7]; 200.9 mg in the test on Rattus norvegicus [10]; 54.9 mg with Rattus norvegicus [14]; 222.3 mg in the test on Rattus norvegicus [16]; 21.2 mg in the test on Mus musculus [17]. Moreover, the Activity in the test on Mus musculus [20] is recorded as 19.1 mg; in the test with Mus musculus [21], 24.2 mg; in the test on Rattus norvegicus [22] it was 66.8 mg; in the test with Rattus norvegicus [23], 231.7 mg; with Mus musculus [24] it was 28.8 mg; with Rattus norvegicus [26] it was 58.7 mg. Besides, in the test on Rattus norvegicus [27], the Activity is on record as 35 mg. Further, the result in the test with Rattus norvegicus [6] and in the test on Rattus norvegicus [13] was inactive. The outcome in the test with Rattus norvegicus [9], in the test with Rattus norvegicus [1], in the test with Rattus norvegicus [18] and in the test with Rattus norvegicus [2] was Active.
